Measured values from ChEMBL document CHEMBL4732105, “First orally bioavailable prodrug of proteolysis targeting chimera (PROTAC) degrades cyclin-dependent kinases 2/4/6 in vivo” (Eur J Med Chem, 2021).
pIC50: −log10 of the molar value. The source made the active and inactive calls. The rule behind the calls is not given here.

Key:
A-375 [1] = assay: Cytotoxicity against human A375 cells assessed as reduction in cell viability after 72 hrs by MTT assay; type: functional, cell-based; conditions: A-375, 72 h
In short: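 Cells exposed to compound for 72 h and viability read by MTT; IC50 from three independent experiments.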

[2] = target: T1, Protein cereblon/Cyclin-dependent kinase 6 (Mus musculus) (UniProt Q8C7D2+Q64261); assay: Protac activity at CRBN/CDK6 in mouse B16F10 cells assessed as induction of CDK6 protein degradation after 12 hrs by Western blot analysis; type: cell-based; conditions: B16-F10, dose 62.5-1000 nM
T1 sequence (Q64261 whole entry, looked up): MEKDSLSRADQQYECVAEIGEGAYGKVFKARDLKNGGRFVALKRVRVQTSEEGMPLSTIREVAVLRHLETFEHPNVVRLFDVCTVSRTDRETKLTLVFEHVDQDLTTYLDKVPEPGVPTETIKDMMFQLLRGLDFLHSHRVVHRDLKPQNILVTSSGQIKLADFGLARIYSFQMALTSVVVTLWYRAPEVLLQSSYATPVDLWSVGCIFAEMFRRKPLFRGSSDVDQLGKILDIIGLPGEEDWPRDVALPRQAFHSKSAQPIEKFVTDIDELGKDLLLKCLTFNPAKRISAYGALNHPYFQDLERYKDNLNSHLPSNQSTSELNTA
T1 sequence (Q8C7D2 whole entry, looked up): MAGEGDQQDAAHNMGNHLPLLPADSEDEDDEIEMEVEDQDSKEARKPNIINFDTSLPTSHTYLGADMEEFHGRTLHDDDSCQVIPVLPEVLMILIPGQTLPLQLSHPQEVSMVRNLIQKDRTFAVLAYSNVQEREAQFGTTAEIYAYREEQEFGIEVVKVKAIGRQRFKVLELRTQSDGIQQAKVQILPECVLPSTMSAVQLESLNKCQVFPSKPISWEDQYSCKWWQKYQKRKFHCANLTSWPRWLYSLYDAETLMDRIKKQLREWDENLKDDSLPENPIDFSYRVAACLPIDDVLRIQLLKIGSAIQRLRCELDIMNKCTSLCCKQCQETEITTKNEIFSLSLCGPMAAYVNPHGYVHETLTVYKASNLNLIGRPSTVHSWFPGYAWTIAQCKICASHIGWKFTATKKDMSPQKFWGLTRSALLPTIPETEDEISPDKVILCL
In short: (§1)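 B16F10 and A375 cells treated with DMSO or serial dilutions of compound for 12 h (concentration series), or for the indicated times (time course). CDK2, CDK4 and CDK6 protein levels determined by western blot.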

[3] = target: Protein cereblon/Cyclin-dependent kinase 2 (Homo sapiens) (UniProt P24941+Q96SW2); assay: Protac activity at CRBN/CDK2 in human A-375 cells assessed as induction of CDK2 protein degradation after 12 hrs by Western blot analysis; type: cell-based; conditions: dose 62.5-1000 nM; in short: as §1
[4] = target: Protein cereblon/Cyclin-dependent kinase 6 (Homo sapiens) (UniProt Q00534+Q96SW2); assay: Protac activity at CRBN/CDK6 in human A-375 cells assessed as induction of CDK6 protein degradation after 12 hrs by Western blot analysis; type: cell-based; conditions: dose 62.5-1000 nM; in short: as §1
Protein cereblon/Cyclin-dependent kinase 6 (Homo sapiens), sequence (Q00534 whole entry, looked up): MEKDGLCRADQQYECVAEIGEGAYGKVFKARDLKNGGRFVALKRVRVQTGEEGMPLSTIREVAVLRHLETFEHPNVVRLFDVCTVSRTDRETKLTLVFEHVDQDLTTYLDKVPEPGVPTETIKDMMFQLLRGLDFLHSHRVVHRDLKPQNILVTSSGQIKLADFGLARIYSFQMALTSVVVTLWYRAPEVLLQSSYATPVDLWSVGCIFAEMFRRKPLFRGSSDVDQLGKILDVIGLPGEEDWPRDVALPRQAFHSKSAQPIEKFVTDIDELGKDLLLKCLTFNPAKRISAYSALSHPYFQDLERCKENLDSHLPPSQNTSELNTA
Protein cereblon/Cyclin-dependent kinase 6 (Homo sapiens), sequence (Q96SW2 whole entry, looked up): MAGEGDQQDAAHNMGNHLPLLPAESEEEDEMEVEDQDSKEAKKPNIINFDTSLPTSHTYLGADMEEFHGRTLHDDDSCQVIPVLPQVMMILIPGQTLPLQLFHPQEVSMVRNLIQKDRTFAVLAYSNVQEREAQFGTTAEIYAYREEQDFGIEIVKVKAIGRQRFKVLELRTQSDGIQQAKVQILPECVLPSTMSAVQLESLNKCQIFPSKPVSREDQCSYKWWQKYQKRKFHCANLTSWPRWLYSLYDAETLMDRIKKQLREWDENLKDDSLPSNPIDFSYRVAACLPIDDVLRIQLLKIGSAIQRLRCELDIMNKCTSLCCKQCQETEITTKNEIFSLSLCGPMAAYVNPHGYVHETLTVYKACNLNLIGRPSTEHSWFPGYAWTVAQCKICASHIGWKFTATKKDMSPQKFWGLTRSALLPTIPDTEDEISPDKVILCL

[5] = target: T1, Protein cereblon/Cyclin-dependent kinase 6 (Mus musculus); assay: Protac activity at CRBN/CDK6 in mouse B16F10 cells assessed as induction of CDK6 protein degradation at 500 nM by Western blot analysis; type: cell-based; conditions: B16-F10, time hrs <=12, TDE = time-dependent effect; in short: as §1
B16-F10 [6] = assay: Inhibition of colony formation in mouse B16F10 cells at 50 to 100 nM measured after 7 days by crystal violet staining based colony formation assay; type: functional, cell-based; conditions: dose 50-100 nM, time 7.0 day
In short: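 Colony formation (long-term growth) assay in A375 and B16F10 cells under continuous compound exposure for 7 days, then clonogenic growth quantified. Mean ± SD, n = 3; Student's t-test.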

A-375 [7] = assay: Induction of apoptosis in human A-375 cells incubated for 48 hrs by Annexin V-FITC/PI staining based flow cytometry; type: functional, cell-based; conditions: dose nM <=1000, time 48.0 hrs
B16-F10 [8] = assay: Induction of apoptosis in mouse B16F10 cells assessed as increase in cleaved PARP level incubated for 48 hrs by Western blot analysis; type: functional, cell-based; conditions: dose nM <=1000, time 48.0 hrs
In short: (§2)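 A375 and B16F10 cells incubated with compound for 48 h. Cleaved caspase-3, cleaved PARP, total P53, Bcl-2 and Bax measured by western blot.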

B16-F10 [9] = assay: Induction of apoptosis in mouse B16F10 cells assessed as increase in bax level upto 1000 nM incubated for 48 hrs by Western blot analysis; type: functional, cell-based; conditions: dose nM <=1000, time 48.0 hrs; in short: as §2
A-375 [10] = assay: Induction of apoptosis in human A-375 cells assessed as increase in bax level upto 2000 nM incubated for 48 hrs by Western blot analysis; type: functional, cell-based; conditions: dose nM <=2000, time 48.0 hrs; in short: as §2
B16-F10 [11] = assay: Induction of apoptosis in mouse B16F10 cells assessed as decrease in Bcl-2 level upto 1000 nM incubated for 48 hrs by Western blot analysis; type: functional, cell-based; conditions: dose nM <=1000, time 48.0 hrs; in short: as §2
[12] = Cmax in Sprague-Dawley rat at 200 mg/kg, po; type: ADME, organism-based; set-up: route oral, dose 200 mg/kg; conditions: in vivo
In short: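 Single oral dose of 200 mg/Kg to SD rats (n = 3). Prodrug and released active degrader quantified in plasma over 0–12 h; Cmax, Tmax and AUC0-12 derived by non-compartmental model.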

[13] = AUC (0 to 12 hrs) in Sprague-Dawley rat at 10 mg/kg, iv; type: ADME, organism-based; set-up: time < 12 hr, route intravenous, dose 10 mg/kg; conditions: in vivo
[14] = target: T1, Protein cereblon/Cyclin-dependent kinase 6 (Mus musculus); assay: Protac activity at CRBN/CDK6 in mouse B16F10 cells assessed as induction of CDK6 protein degradation at 100 nM for 6 hrsin presence of Pomalidomide by Western blot analysis; type: cell-based; conditions: B16-F10, time 6.0 hrs
In short: (§3)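 B16F10 cells pre-treated 2 h with DMSO, pomalidomide (10 μM), MG132 (20 μM) or a parent CDK ligand, then exposed to 100 nM degrader for 6 h. CDK2/4/6 protein levels read by western blot.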

[15] = target: Protein cereblon/Cyclin-dependent kinase 4 (Mus musculus) (UniProt P30285+Q8C7D2); assay: Protac activity at CRBN/CDK4 in mouse B16F10 cells assessed as induction of CDK4 protein degradation at 100 nM for 6 hrsin presence of methyl 6-(7-cyclopentyl-6-(dimethylcarbamoyl)-7H-pyrrolo[2,3-d]pyrimidin-2-ylamino)nicotinate by Western blot analysis; type: cell-based; conditions: B16-F10, time 6.0 hrs; in short: as §3
Protein cereblon/Cyclin-dependent kinase 4 (Mus musculus), sequence (P30285 whole entry, looked up): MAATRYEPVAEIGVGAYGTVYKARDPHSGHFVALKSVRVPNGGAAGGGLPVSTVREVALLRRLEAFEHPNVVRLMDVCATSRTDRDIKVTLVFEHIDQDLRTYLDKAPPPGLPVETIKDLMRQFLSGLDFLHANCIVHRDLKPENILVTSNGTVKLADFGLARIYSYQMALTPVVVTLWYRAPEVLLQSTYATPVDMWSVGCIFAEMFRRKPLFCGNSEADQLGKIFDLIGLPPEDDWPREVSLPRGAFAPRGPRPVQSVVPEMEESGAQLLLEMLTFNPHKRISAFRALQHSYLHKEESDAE
Protein cereblon/Cyclin-dependent kinase 4 (Mus musculus), sequence (Q8C7D2 whole entry, looked up): as the sequence (Q8C7D2 whole entry, looked up) above

[16] = target: Protein cereblon/Cyclin-dependent kinase 2 (Mus musculus) (UniProt P97377+Q8C7D2); assay: Protac activity at CRBN/CDK2 in mouse B16F10 cells assessed as induction of CDK2 protein degradation at 100 nM for 6 hrsin presence of Ribociclib by Western blot analysis; type: cell-based; conditions: B16-F10, time 6.0 hrs
Protein cereblon/Cyclin-dependent kinase 2 (Mus musculus), sequence (Q8C7D2 whole entry, looked up, other chains not shown): as the sequence (Q8C7D2 whole entry, looked up) above

[17] = target: T1, Protein cereblon/Cyclin-dependent kinase 6 (Mus musculus); assay: Protac activity at CRBN/CDK6 in mouse B16F10 cells assessed as induction of CDK6 protein degradation at 100 nM for 6 hrsin presence of Ribociclib by Western blot analysis; type: cell-based; conditions: B16-F10, time 6.0 hrs
B16-F10 [18] = assay: Induction of apoptosis in mouse B16F10 cells assessed as viable cells at 250 nM incubated for 48 hrs by Annexin V-FITC/PI staining based flow cytometry (reference value: 95.9%); type: functional; conditions: read-out: Activity
B16-F10 [19] = assay: Induction of apoptosis in mouse B16F10 cells assessed as early apoptotic cells at 250 nM incubated for 48 hrs by Annexin V-FITC/PI staining based flow cytometry (reference value: 3.52%); type: functional
B16-F10 [20] = assay: Induction of apoptosis in mouse B16F10 cells assessed as late apoptotic cells at 250 nM incubated for 48 hrs by Annexin V-FITC/PI staining based flow cytometry (reference value: 0.551%); type: functional
A-375 [21] = assay: Induction of apoptosis in human A-375 cells assessed as late apoptotic cells at 1000 nM incubated for 48 hrs by Annexin V-FITC/PI staining based flow cytometry (reference value: 3.28%); type: functional
A-375 [22] = assay: Induction of apoptosis in human A-375 cells assessed as necrotic cells at 1000 nM incubated for 48 hrs by Annexin V-FITC/PI staining based flow cytometry (reference value: 0.602%); type: functional
B16-F10 [23] = assay: Induction of cell cycle arrest in mouse B16-F10 cells assessed as accumulation at G1 phase at 25 uM incubated for 48 hrs by propidium iodide staining based flow cytometry (reference value: 52.59%); type: functional
B16-F10 [24] = assay: Induction of cell cycle arrest in mouse B16-F10 cells assessed as accumulation at G1 phase at 50 uM incubated for 48 hrs by propidium iodide staining based flow cytometry (reference value: 52.59%); type: functional
B16-F10 [25] = assay: Induction of cell cycle arrest in mouse B16-F10 cells assessed as accumulation at G2 phase at 50 uM incubated for 48 hrs by propidium iodide staining based flow cytometry (reference value: 18.22%); type: functional
A-375 [26] = assay: Induction of cell cycle arrest in human A-375 cells assessed as accumulation at G1 phase at 250 uM incubated for 48 hrs by propidium iodide staining based flow cytometry (reference value: 58.26%); type: functional
In short: (§4)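 Tumor cells incubated 48 h in complete medium with compound or DMSO at various concentrations, stained with propidium iodide, and DNA content read by flow cytometry. G0/G1, S and G2/M fractions reported; mean ± SD, n = 3, Student's t-test.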

A-375 [27] = assay: Induction of cell cycle arrest in human A-375 cells assessed as accumulation at G2 phase at 250 uM incubated for 48 hrs by propidium iodide staining based flow cytometry (reference value: 12.42%); type: functional; in short: as §4

Activity [2]: Dose-dependent effect
Activity [3]: Dose-dependent effect
Activity [4]: Dose-dependent effect
Activity [5]: Tde
Cmax [12]: 692 µg/mL
AUC [13]: 161 µg·h/mL
Activity [14]: inactive
Activity [15]: inactive
Activity [16]: Active
Activity [17]: inactive
SMILES: CN(C)C(=O)c1cc2cnc(Nc3ccc(C(=O)NCCCCCCNc4cccc5c4C(=O)N(C4CCC(=O)NC4=O)C5=O)cc3)nc2n1C1CCCC1 (configuration not stated)
pIC50 (A-375 [1]): 6.78
inhibition (B16-F10 [6]): Active
Activity (A-375 [7]): Dose-dependent effect
Activity (B16-F10 [8]): Dose-dependent effect
Activity (B16-F10 [9]): Active
Activity (A-375 [10]): Active
Activity (B16-F10 [11]): Active
viability at 0.25 µM (B16-F10 [18]): 23.4%
Activity (B16-F10 [19]): 70.3%
Activity (B16-F10 [20]): 6.13%
Activity (A-375 [21]): 14.8%
Activity (A-375 [22]): 0.273%
Activity (B16-F10 [23]): 49.67%
Activity (B16-F10 [24]): 49.54%
Activity (B16-F10 [25]): 22.66%
Activity (A-375 [26]): 67.64%
Activity (A-375 [27]): 9.57%
